Data published in ChEMBL document CHEMBL2086324, “Synthesis and antimalarial activity of new haemanthamine-type derivatives” (Bioorg Med Chem, 2012).
pIC50: −log10 of the molar value.

System: Plasmodium falciparum
Test: Antiplasmodial activity against chloroquine-sensitive Plasmodium falciparum F-32 Tanzania assessed as inhibition of parasitemia after 3 days
Type: functional, organism-based
Conditions: 72 h
Method in brief: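 P. falciparum grown in glucose-enriched RPMI 1640 with 10% human serum, 37 °C. After 24 h the medium was replaced with fresh medium containing compound in DMSO at 0.1, 1 and 10 µg/mL, and incubation continued 48 h. Parasitemia was counted by blood smear per well on day 3 against control. IC50 was read graphically from concentration vs percent inhibition. Chloroquine 0.04 µM served as positive control.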

| pIC50 | SMILES |
| --- | --- |
| 4.88 | O[C@@H]1C=C[C@@]23c4cc5c(cc4CN(C[C@H]2O)[C@H]3C1)OCO5 |
| 4.12 | COC1c2cc3c(cc2[C@@]24C=C[C@@H](OC)C[C@@H]2N1C[C@H]4O)OCO3 (stereo partly specified) |
| 4.12 | CO[C@@H]1C=C[C@@]23c4cc5c(cc4CN(C[C@H]2OC(C)=O)[C@H]3C1)OCO5 |
| < 4.00 | C=Cc1ccc(C(=O)O[C@@H]2CN3Cc4cc5c(cc4[C@]24C=C[C@@H](OC)C[C@H]34)OCO5)cc1 |
| 4.29 | CO[C@@H]1C=C[C@@]23c4cc5c(cc4CN(C[C@H]2OC(=O)c2cccnc2)[C@H]3C1)OCO5 |
| 4.36 | CO[C@@H]1C=C[C@@]23c4cc5c(cc4CN(C[C@H]2OC(=O)c2ccc(Br)cc2)[C@H]3C1)OCO5 |
| 4.25 | CO[C@@H]1C=C[C@@]23c4cc5c(cc4CN(C[C@H]2OC(=O)C(C)C)[C@H]3C1)OCO5 |
| 5.08 | C=CC(=O)O[C@@H]1CN2Cc3cc4c(cc3[C@]13C=C[C@@H](OC)C[C@H]23)OCO4 |
| 5.80 | CO[C@@H]1C=C[C@]23c4cc5c(cc4CN([C@H]2C1)[C@H]1O[C@H]13)OCO5 |
| 4.13 | CO[C@@H]1C=C[C@]23C(=O)CN(Cc4cc5c(cc42)OCO5)[C@H]3C1 |
| 4.02 | CO[C@@H]1C=C[C@]23/C(=N/O)CN(Cc4cc5c(cc42)OCO5)[C@H]3C1 |
| 4.87 | Oc1cc2c(cc1O)[C@@]13C=C[C@@H](O)C[C@@H]1N(C2)C[C@H]3O |
| < 4.00 | CO[C@@H]1C=C[C@@]23c4cc5c(cc4C[N+]([O-])(C[C@H]2O)[C@H]3C1)OCO5 |
| 5.00 | CO[C@@H]1CC[C@@]23c4cc5c(cc4CN(C[C@H]2O)[C@H]3C1)OCO5 |
| 5.19 | CO[C@H]1C[C@@H]2N3Cc4cc5c(cc4[C@@]2([C@H](O)C3)[C@@H](Br)[C@@H]1Br)OCO5 |
| 4.20 | CO[C@H]1C[C@@H]2N3Cc4cc5c(cc4[C@@]2([C@H](O)C3)[C@@H](O)[C@@H]1Br)OCO5 |

| pIC50 | SMILES |
| --- | --- |
| 4.14 | CO[C@H]1C[C@@H]2N3Cc4cc5c(cc4[C@@]2([C@H](O)C3)[C@@H](Br)[C@@H]1O)OCO5 |
| 4.13 | CN(C=O)Cc1cc2c(cc1-c1ccc(O)cc1)OCO2 |
| < 4.00 | CCN(C=O)Cc1cc2c(cc1-c1ccc(O)cc1)OCO2 |
| 4.28 | CO[C@@H]1C=C[C@@]23c4cc5c(cc4C(OC(C)=O)N(C[C@H]2OC(C)=O)[C@H]3C1)OCO5 (stereo partly specified) |
| 5.15 | CO[C@@H]1C=C[C@@]23c4cc5c(cc4C(OC(=O)c4cccnc4)N(C[C@H]2O)[C@H]3C1)OCO5 (stereo partly specified) |
| 5.54 | CO[C@@H]1C=C[C@@]23c4cc5c(cc4C(OC(=O)c4ccc(Br)cc4)N(C[C@H]2OC(=O)c2ccc(Br)cc2)[C@H]3C1)OCO5 (stereo partly specified) |
| 4.28 | CO[C@@H]1C=C[C@@]23c4cc5c(cc4C(OC(=O)C(C)C)N(C[C@H]2OC(=O)C(C)C)[C@H]3C1)OCO5 (stereo partly specified) |
| 4.12 | CO[C@@H]1C=C[C@@]2(c3cc4c(cc3C=O)OCO4)C(=O)C=N[C@H]2C1 |
| 4.14 | Oc1cc2c(cc1O)[C@@]13C=C[C@@H](O)C[C@@H]1N(C[C@H]3O)C2O (stereo partly specified) |
| 4.07 | OC1c2cc3c(cc2[C@@]24C=C[C@H]5C[C@@H]2N1C[C@H]4O5)OCO3 (stereo partly specified) |
| < 4.00 | CC(=O)O[C@@H]1C=C[C@@]23c4cc5c(cc4CN(C[C@H]2OC(C)=O)[C@H]3C1)OCO5 |
| 5.29 | COC(C(=O)O[C@@H]1C=C[C@@]23c4cc5c(cc4CN(C[C@H]2OC(=O)C(OC)c2ccccc2)[C@H]3C1)OCO5)c1ccccc1 (stereo partly specified) |
| 6.10 | O=C(O[C@@H]1C=C[C@@]23c4cc5c(cc4CN(C[C@H]2OC(=O)c2cccnc2)[C@H]3C1)OCO5)c1cccnc1 |
| 5.52 | O=C(O[C@@H]1C=C[C@@]23c4cc5c(cc4CN(C[C@H]2OC(=O)c2ccc(Br)cc2)[C@H]3C1)OCO5)c1ccc(Br)cc1 |
| 5.15 | CC(C)C(=O)O[C@@H]1C=C[C@@]23c4cc5c(cc4CN(C[C@H]2OC(=O)C(C)C)[C@H]3C1)OCO5 |
| 4.03 | C1=C[C@@]23c4cc5c(cc4CN4C[C@H]2O[C@@H]1C[C@H]43)OCO5 [APOHAEMANTHAMINE] |

| SMILES | pIC50 |
| --- | --- |
| COc1cc2c(cc1O)CN1CC[C@@]23C=CC(O)C[C@H]13 (stereo partly specified) | 4.04 |
| CO[C@@H]1C=C[C@@]23c4cc5c(cc4CN(C[C@@H]2O)[C@H]3C1)OCO5 [(+)-HAEMANTHAMINE] | 5.89 |
| CO[C@@H]1C=C[C@@]23c4cc5c(cc4[C@@H](O)N(C[C@H]2O)[C@H]3C1)OCO5 [HAEMANTHIDINE] | 5.92 |
| O[C@@H]1C=C[C@]23CCN(Cc4cc5c(cc42)OCO5)[C@H]3C1 [VITTATINE] | 5.14 |
